Consider 2 molecules from ChEMBL document CHEMBL4014346, “Lead Optimization Generates CYP11B1 Inhibitors of Pyridylmethyl Isoxazole Type with Improved Pharmacological Profile for the Treatment of Cushing's Disease” (J Med Chem, 2017).

Some results are limits rather than exact numbers.

The target in series [1] is T1, Cytochrome P450 11B1, mitochondrial (Homo sapiens, UniProt P15538).
T1 sequence (P15538 whole entry): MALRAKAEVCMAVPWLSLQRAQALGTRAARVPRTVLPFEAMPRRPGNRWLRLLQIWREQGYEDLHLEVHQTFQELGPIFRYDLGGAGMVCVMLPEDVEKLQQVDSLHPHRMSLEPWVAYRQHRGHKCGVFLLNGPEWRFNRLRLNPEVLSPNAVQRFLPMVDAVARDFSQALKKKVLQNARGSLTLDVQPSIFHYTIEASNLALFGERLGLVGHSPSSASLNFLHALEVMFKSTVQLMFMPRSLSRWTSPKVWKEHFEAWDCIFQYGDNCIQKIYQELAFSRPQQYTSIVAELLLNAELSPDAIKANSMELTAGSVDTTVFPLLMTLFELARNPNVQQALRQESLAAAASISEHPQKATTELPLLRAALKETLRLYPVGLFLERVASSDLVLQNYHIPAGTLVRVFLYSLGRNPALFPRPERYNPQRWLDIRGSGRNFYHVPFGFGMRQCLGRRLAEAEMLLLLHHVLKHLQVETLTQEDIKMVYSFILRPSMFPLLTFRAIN
Description: Inhibition of human CYP11B1 expressed in hamster V79MZ cells using [1,2-3H]-11-deoxycorticosterone as substrate after 6 hrs by HPLC analysis. It is filed as cell-based. The method, boiled down: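 V79MZ cells expressing recombinant human CYP11B1 or CYP11B2, or rat CYP11B1, incubated with [1,2-³H]-11-deoxycorticosterone (100 nM) and inhibitor over a range of concentrations; ketoconazole as reference.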

For a further series, the target named is T2, CYP17A1 (Homo sapiens, UniProt P05093).
T2 sequence (P05093 whole entry): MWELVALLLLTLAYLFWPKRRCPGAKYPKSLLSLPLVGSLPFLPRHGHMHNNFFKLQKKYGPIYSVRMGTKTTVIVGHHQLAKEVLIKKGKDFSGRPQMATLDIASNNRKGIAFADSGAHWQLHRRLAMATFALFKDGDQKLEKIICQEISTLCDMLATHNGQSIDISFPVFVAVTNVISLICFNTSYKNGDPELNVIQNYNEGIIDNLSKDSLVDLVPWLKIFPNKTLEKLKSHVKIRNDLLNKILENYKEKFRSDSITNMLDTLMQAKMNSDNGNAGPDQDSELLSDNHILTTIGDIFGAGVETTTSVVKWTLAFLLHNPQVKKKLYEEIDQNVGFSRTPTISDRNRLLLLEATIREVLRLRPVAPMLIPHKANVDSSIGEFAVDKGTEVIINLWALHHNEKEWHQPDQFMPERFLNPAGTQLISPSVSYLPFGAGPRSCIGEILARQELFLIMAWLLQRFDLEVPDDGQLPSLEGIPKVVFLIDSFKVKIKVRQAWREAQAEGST
Description: Inhibition of human CYP17A1 expressed in Escherichia coli membranes at 2 uM using [3H]-progesterone as substrate after 30 mins in presence of NADPH by HPLC analysis relative to control. The format is ADME, cell membranes. The settings on record: Escherichia coli membranes expressing human CYP17A1, probe [3H]-progesterone. The method, boiled down: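 Human CYP17A1 expressed in E. coli; [³H]-progesterone (25 µM) as substrate with NADPH cofactor; test compounds at 2 µM; abiraterone and ketoconazole as references.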

The target in the next series is T3, CYP1A2 (Homo sapiens, UniProt P05177).
T3 sequence (P05177 whole entry): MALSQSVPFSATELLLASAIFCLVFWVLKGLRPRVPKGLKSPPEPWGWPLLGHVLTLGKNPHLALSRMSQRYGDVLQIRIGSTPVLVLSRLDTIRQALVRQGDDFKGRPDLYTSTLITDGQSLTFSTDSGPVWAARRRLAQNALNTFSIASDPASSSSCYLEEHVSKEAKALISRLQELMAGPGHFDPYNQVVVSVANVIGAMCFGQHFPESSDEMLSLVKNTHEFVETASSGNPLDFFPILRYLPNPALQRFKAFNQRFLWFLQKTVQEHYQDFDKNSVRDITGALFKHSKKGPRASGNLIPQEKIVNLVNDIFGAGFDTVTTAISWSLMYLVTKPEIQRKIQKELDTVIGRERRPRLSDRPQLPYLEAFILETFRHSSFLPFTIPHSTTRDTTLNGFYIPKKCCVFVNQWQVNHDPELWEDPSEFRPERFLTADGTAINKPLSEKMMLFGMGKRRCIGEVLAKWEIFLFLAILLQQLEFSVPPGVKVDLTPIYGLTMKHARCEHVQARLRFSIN
Description: Inhibition of recombinant human CYP1A2 expressed in baculovirus infected insect cell microsomes at 1 uM relative to control. It is filed as ADME. In a few lines: (§1)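 Recombinant human CYP1A2, 2B6, 2C9, 2C19, 2D6 and 3A4 in baculovirus-infected insect-cell microsomes, assayed per kit instructions; test compound at 1 µM, percent inhibition.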

The target in a further series is T4, CYP2B6 (Homo sapiens, UniProt P20813).
T4 sequence (P20813 whole entry): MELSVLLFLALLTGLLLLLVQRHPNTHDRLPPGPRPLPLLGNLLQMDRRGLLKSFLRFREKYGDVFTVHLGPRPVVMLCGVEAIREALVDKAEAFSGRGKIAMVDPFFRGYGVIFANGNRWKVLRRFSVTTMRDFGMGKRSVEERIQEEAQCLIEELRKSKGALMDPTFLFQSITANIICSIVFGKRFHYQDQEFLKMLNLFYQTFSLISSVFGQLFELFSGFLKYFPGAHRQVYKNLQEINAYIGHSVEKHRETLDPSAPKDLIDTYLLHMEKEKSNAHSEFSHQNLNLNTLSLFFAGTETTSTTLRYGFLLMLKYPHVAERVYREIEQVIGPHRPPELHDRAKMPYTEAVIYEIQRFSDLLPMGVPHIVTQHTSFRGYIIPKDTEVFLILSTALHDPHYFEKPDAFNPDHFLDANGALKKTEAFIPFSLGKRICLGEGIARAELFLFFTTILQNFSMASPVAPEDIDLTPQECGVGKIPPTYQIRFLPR
Description: Inhibition of recombinant human CYP2B6 expressed in baculovirus infected insect cell microsomes at 1 uM relative to control. The format is ADME. The method, boiled down: as §1

The test system of the next series is Salmonella typhimurium. In words: Mutagenicity in Salmonella typhimurium TA98 up to 100 uM in presence of rat liver S9 fraction by Ames 2 assay. It is filed as toxicity. The settings on record: salmonella enterica subsp. enterica serovar typhimurium. The method, boiled down: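 AMES II kit with Salmonella typhimurium TA98 and TA7001–TA7006, run with or without rat liver S9 fraction according to the kit instructions.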

Series [2] is described as follows: Plasma concentration in Sprague-Dawley rat at 100 mg/kg, po administered as single dose after 4 hrs by HPLC-MS/MS analysis. The format is ADME, organism-based. The method, boiled down:
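One female Sprague-Dawley rat dosed orally with a suspension in 0.5% porcine gelatin/5% mannitol in water, under 2% isoflurane. Tail-vein blood in citrate; plasma precipitated with acetonitrile containing diphenhydramine internal standard and quantified by HPLC-MS/MS.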

Molecule `Cc1cncc(Cc2cc(-c3ccccc3)no2)c1` returned an IC50 in series [1] of 5 nM. For the same molecule, the inhibition at 0.5 h, 2 µM on CYP17A1 was at most 9%. The inhibition at 1 µM worked out at 54% on CYP1A2 and 3% on CYP2B6. Further, the Activity result in the series with Salmonella typhimurium is recorded as “Non-Toxic”. The concentration at 4 h in series [2] is 0.3 µM.

In the case of `COc1cncc(Cc2cc(-c3ccccc3)no2)c1`, in series [1], the IC50 stood at 2 nM. At CYP17A1, the inhibition at 0.5 h, 2 µM is at most 9%. Also, the inhibition at 1 µM at CYP1A2 turned out to be 23%; at CYP2B6 it was 19%. Also, the Activity entry in the series on Salmonella typhimurium is “Non-Toxic”. Moreover, in series [2], the concentration at 4 h is 106 µM.
